# Screening results deposited in PubChem BioAssay by NMMLSC.
# Sampled rows, rich in hits. Any-hit rate of the full collection: about 2.3%.
# ABCG2 block – ABCG2 efflux pump inhibitors, primary screen, multiplex with ABCB1, IgMXP3 cells, flow cytometry. 190,000 tested, 0.1% active. JC-1 efflux. inhibition, % at 6.6 µM;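 active = inhibition above 80%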
# Target sequence (Q9UNQ0 whole entry, looked up): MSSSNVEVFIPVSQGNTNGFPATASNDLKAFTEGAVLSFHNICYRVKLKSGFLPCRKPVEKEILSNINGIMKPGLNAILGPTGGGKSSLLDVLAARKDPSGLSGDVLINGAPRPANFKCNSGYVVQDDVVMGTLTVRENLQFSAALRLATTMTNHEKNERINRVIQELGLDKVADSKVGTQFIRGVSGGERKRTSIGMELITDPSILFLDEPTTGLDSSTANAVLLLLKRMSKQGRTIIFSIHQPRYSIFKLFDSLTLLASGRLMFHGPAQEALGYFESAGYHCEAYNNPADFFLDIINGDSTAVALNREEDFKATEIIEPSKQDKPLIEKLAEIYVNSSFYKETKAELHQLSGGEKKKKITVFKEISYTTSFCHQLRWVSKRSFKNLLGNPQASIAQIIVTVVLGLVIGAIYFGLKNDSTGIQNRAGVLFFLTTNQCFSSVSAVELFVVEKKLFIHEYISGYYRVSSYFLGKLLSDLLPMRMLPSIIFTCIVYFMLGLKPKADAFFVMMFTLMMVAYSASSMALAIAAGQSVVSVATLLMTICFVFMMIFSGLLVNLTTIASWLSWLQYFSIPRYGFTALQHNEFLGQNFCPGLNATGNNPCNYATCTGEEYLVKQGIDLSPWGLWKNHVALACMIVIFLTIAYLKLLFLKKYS
#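 Test system: ABCG2 IgMXP3 and barcoded ABCB1 CCRF-Adr cell mix; Schedule: cells with compound and JC-1, 10 min at 25 °C, rotating, no wash; Technique: flow cytometry of retained JC-1 fluorescence; Measure: % inhibition of efflux relative to nicardipine and DMSO; Controls: nicardipine high and DMSO low controls.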
# MEKK2 WT-MEK5 – modulators of MEK5 binding to wildtype MEKK2, primary screen, biochemical, multiplex bead flow cytometry, Alexa488-MEK5; Alexa488-MEK5 binding to MEKK2 WT; actives lie on both sides; 290,000 tested, 1.1% active; Mitogen-activated protein kinase kinase kinase 2 (Homo sapiens), Q9Y2U5; binding response (% of control), % at 10 µM; AID 1531, 2009; in the data active = binding response below about 67% or above about 130%
# MEKK2mut PB1 HTS – MEK5 binding signal on mutant MEKK2 PB1, primary screen, biochemical, multiplex bead flow cytometry, Alexa488-MEK5 | 290,000 tested, 0.35% active | percent response, % at 10 µM | Alexa488-MEK5 binding to MEKK2 mutant | AID 1530, 2009; in the data active = percent response above about 24%, passing the limit was not always enough
# MEKK3 PB1 HTS – modulators of MEKK3-MEK5 PB1 binding, primary screen, biochemical, wildtype MEKK3, multiplex bead flow cytometry, Alexa488-MEK5 | binding response (% of control), % at 10 µM | 290,000 tested, 1.4% active | bead-based flow cytometry, Alexa488-MEK5 binding to MEKK3; actives lie on both sides; 0 = blocked by unlabeled MEK5, 100 = vehicle | Mitogen-activated protein kinase kinase kinase 3 (Homo sapiens), Q99759 | AID 1529, 2009;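 active = binding response more than 3 SD above or below the average of its plate-row segment, actives on both sides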;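 also: Alexa488 bead fluorescence after subtracting the streptavidin-only scavenger bead signal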
# ABCB1 inh – ABCB1 efflux pump inhibitors, primary screen, cell-based, multiplex, flow cytometry, ABCG2 counter-screen | ATP-dependent translocase ABCB1 (Homo sapiens), P08183 | 190,000 tested, 0.067% active | inhibition, % at 6.6 µM | CCRF-Adr cells, JC-1 efflux; in the data active = inhibition above about 40%;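 also: higher value means more JC-1 retained so stronger ABCB1 efflux block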
# ABCB1 single pt – ABCB1 efflux pump inhibitors, confirmation, cell-based, single point, ABCG2 counter-screen. shares compounds with ABCG2 block. CCRF-Adr cells, JC-1 efflux, flow cytometry. inhibition, % at 6.6 µM. 270 tested, 7% active;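 active = inhibition of pump activity above 50%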
# ABCG2 single pt – ABCG2 efflux pump inhibitors, confirmation, single point, IgMXP3 cells, ABCB1 counter-screen paired | 270 tested, 6% active | shares compounds with ABCG2 block | inhibition, % at 6.6 µM | JC-1 efflux, flow cytometry;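 active = inhibition above 50%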
# IgMXP3 fluor – compound autofluorescence in ABCG2-expressing IgMXP3 cells, confirmation, artefact control for ABC transporter inhibitor project, cell-based, 488/530 nm, flow cytometry | fluorescence at 6.6 µM | 270 tested, 30% active | shares compounds with ABCG2 block | compound autofluorescence 488/530 nm; hits give high values;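 active = fluorescence in ABCG2-expressing cells above the plate's control-well mean plus 3 SD, cut at about 15 in these data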
# CCRF-Adr fluor – compound autofluorescence in ABCB1-expressing CCRF-Adr cells, confirmation, artefact control for ABC transporter inhibitor project, cell-based, 488/530 nm, flow cytometry | shares compounds with ABCG2 block | compound autofluorescence 488/530 nm; hits give high values | fluorescence at 6.6 µM | 270 tested, 30% active | AID 1483, 2009;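 active = fluorescence beyond the plate control mean plus 3 SD, with a fluorescence-to-maximum score over 2, cut at about 25 in these data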
# A number is an active result; – = inactive; · = not tested or not shown.
SMILES,ABCG2 block,MEKK2 WT-MEK5,MEKK2mut PB1 HTS,MEKK3 PB1 HTS,ABCB1 inh,ABCB1 single pt,ABCG2 single pt,IgMXP3 fluor,CCRF-Adr fluor
COc1cccc(NC(=O)Nc2ccncc2)c1,–,–,–,–,44.5,–,–,–,–
CCOC(=O)C1=C(O)/C(=C/c2ccc(OCC(=O)O)c(OC)c2)SC1=Nc1ccc(OCC)cc1,–,–,–,–,49.7,–,–,–,–
CCCN(CCC)Cc1c(C(=O)N/N=C/CCc2ccccc2)nnn1-c1nonc1N,·,–,–,–,·,·,·,·,·
CCOC(=O)c1c(C)nc(SC)c(C#N)c1-c1ccccc1,84.9,–,–,–,–,–,–,–,–
CCn1nc(C)c(CNC(=O)C2CCC(=O)N(CCc3ccc(Cl)cc3)C2)c1C (configuration not stated),·,–,–,–,·,·,·,·,·
Cn1c(=O)c(NCCO)c2c3c(cccc31)C(=O)c1ccccc1-2,84.1,–,–,–,–,–,–,–,–
Clc1ccc(Cl)c(-c2ccc(/C=N/c3ncn[nH]3)o2)c1,83.5,–,–,–,–,–,–,–,–
CCOc1ccc(S(=O)(=O)N2CCC(C(=O)NCc3ccccn3)CC2)cc1C,·,–,–,–,·,·,·,·,·
CCN1C(=O)/C(=C/c2ccc(N3CCCC3)cc2)NC1=S,–,–,–,–,–,–,–,20.2,43.6
Cc1cccc(C)c1NC(=O)COC(=O)c1ccc(N2CCCC2)c([N+](=O)[O-])c1,–,–,–,–,–,·,·,·,·
COc1ccc(NC(=O)NCCN2CCc3ccccc3C2)cc1,–,–,–,–,–,·,·,·,·
CCN(CCCNC(=O)CCc1nc(-c2ccc(C)cc2)no1)c1cccc(C)c1,82.8,–,–,–,–,–,–,–,–
COc1ccc(/C=N/Nc2cc(=O)n(C)c(=O)n2C)cc1OC,88.2,–,–,–,–,–,–,23.3,–
CCN(CC)S(=O)(=O)c1ccc(OC)c(NC(=O)c2cccc(C)c2[N+](=O)[O-])c1,88.4,–,–,–,–,–,–,–,–
CCc1nnc(NC(=O)c2cc(S(=O)(=O)N3CCOCC3)ccc2N2CCCCC2)s1,–,·,·,·,68.5,–,–,–,–
Cc1ccc2nc(-c3cccc(Br)c3)cc(C(=O)NC3=NCCS3)c2c1,–,–,–,–,–,·,·,·,·
COc1ccc(Cl)cc1N1CCN(CCNC(=O)Nc2ccccc2C)CC1,–,·,·,·,–,·,·,·,·
CCCN1C(=O)/C(=C/c2ccc(N3CCCC3)c(C)c2)NC1=S,86.0,–,–,–,52.3,–,–,107,137
CCc1ccc(NC(=O)NCC2CCN(Cc3cccc(Cl)c3)CC2)cc1,·,–,–,–,·,·,·,·,·
CC(C)(C)c1ccc(S(=O)(=O)NCC(=O)N2CCN(Cc3ccccc3)CC2)cc1,·,–,–,–,·,·,·,·,·
O=C(Cc1ccsc1)NNC(=O)c1cccc(Cl)c1,·,–,–,–,·,·,·,·,·
CCc1ccc(OCC(=O)N/N=C(\C)c2ccc(OC(F)F)cc2)cc1,103.9,–,–,–,–,–,–,14.8,–
